Assay results reported in ChEMBL document CHEMBL1123665, “Substituted (aryloxy)alkanoic acids as antagonists of slow-reacting substance of anaphylaxis” (J Med Chem, 1987).
Calls of active or inactive are those of the source. The calls are words filed in the database; no cut-off is given here.

Assays:
Cavia porcellus [1] = experiment: In vivo inhibition of leukotriene-induced bronchoconstriction in guinea pigs, was determined, by administering compound by aerosol route, after 17 min; format: functional, organism-based
Outline: (§1)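 Duration of aerosol protection was measured in anesthetized, propranolol-pretreated male guinea pigs. Each inhaled a 1% neutralized aqueous drug solution by ultrasonic nebulizer for 5 min. LTE i.v. challenge followed after 30 s or 5, 10, 30, 60 or 90 min. Tracheal pressure change gave % inhibition (3 control, 5 treated). Duration is the time at which inhibition fell to 40%.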

[2] = target: Cysteinyl leukotriene receptor (Cavia porcellus); experiment: In vitro inhibition of SRS-A-induced contractions in guinea pig ileum
Cavia porcellus [3] = experiment: In vivo inhibition of leukotriene-induced bronchoconstriction in guinea pigs following 10 mg/kg i.v. administration.; format: functional; conditions: route intravenous
Outline: (§2)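 Male Hartley guinea pigs (400–600 g) were anesthetized with urethane 2 g/kg i.p. and given propranolol 0.1 mg/kg i.v. 5 min before challenge. After succinylcholine 1.2 mg/kg i.v., animals were ventilated at 40 breaths/min with 4.0 cm3 stroke volume. Drug (10 mg/kg) or vehicle went via jugular cannula 30 s before LTE 25 μg/kg i.v. Tracheal pressure change gave % inhibition (3 control, 5 treated).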

Cavia porcellus [4] = species on record: Cavia porcellus; experiment: Inhibitory potency against leukotriene C4 (LTC) induced bronchoconstriction in guinea pigs.; format: functional, organism-based
Outline: (§3)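 Anesthetized male guinea pigs were pretreated with propranolol 0.1 mg/kg i.v. and monitored by tracheal pressure. Maximally constrictory i.v. challenges were LTC 50 μg/kg, LTD 50 μg/kg, LTE 25 μg/kg, PAF 10 μg/kg and histamine 50 μg/kg. Dosing, group sizes and % inhibition calculation were otherwise as for the LTE protocol.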

Cavia porcellus [5] = species on record: Cavia porcellus; experiment: In vitro inhibition of SRS-A-induced contractions in guinea pig ileum; format: functional
Cavia porcellus [6] = species on record: Cavia porcellus; experiment: Inhibitory potency against leukotriene E4 (LTE) induced bronchoconstriction in guinea pigs.; format: functional, organism-based; outline: as §3
Cavia porcellus [7] = species on record: Cavia porcellus; experiment: Inhibitory potency against histamine induced bronchoconstriction in guinea pigs.; format: functional, organism-based; outline: as §3
Cavia porcellus [8] = species on record: Cavia porcellus; experiment: Inhibitory potency against leukotriene D4 (LTD) induced bronchoconstriction in guinea pigs.; format: functional, organism-based; outline: as §3
Cavia porcellus [9] = experiment: In vivo inhibition of leukotriene-induced bronchoconstriction in guinea pigs, was determined, by administering compound by aerosol route, after 42 min; format: functional, organism-based; outline: as §1
Cavia porcellus [10] = species on record: Cavia porcellus; experiment: Inhibitory potency against platelet activating factor (PAF) induced bronchoconstriction in guinea pigs.; format: functional, organism-based; outline: as §3
Cavia porcellus [11] = experiment: In vivo inhibition of leukotriene-induced bronchoconstriction in guinea pigs, was determined, by administering compound by aerosol route, after 55 min; format: functional, organism-based; outline: as §1
Cavia porcellus [12] = experiment: In vivo inhibition of leukotriene-induced bronchoconstriction in guinea pigs, was determined, by administering compound by aerosol route, after 22 min; format: functional, organism-based; outline: as §1
Cavia porcellus [13] = experiment: In vivo inhibition of leukotriene-induced bronchoconstriction in guinea pigs, was determined, by administering compound by aerosol route, after 46 min; format: functional, organism-based; outline: as §1
Cavia porcellus [14] = experiment: In vivo inhibition of leukotriene-induced bronchoconstriction in guinea pigs, was determined, by administering compound by aerosol route, after 77 min; format: functional, organism-based; outline: as §1
Cavia porcellus [15] = experiment: In vivo inhibition of leukotriene-induced bronchoconstriction in guinea pigs, was determined, by administering compound by aerosol route, after 37 min; format: functional, organism-based; outline: as §1
Cavia porcellus [16] = experiment: In vivo inhibition of leukotriene-induced bronchoconstriction in guinea pigs, was determined, by administering compound by aerosol route; format: functional, organism-based
Outline: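 Urethane-anesthetized male guinea pigs were given propranolol 0.1 mg/kg i.v. 5 min before aerosol. Spontaneously breathing animals inhaled an NaOH-neutralized aqueous drug solution (varied % w/v) or distilled water for 5 min from an ultrasonic nebulizer, then were challenged with i.v. LTE. Tracheal pressure change was compared across 3 control and 5 treated animals. IC50 came from log concentration–response regression over ≥3 concentrations in the 10–90% range.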

Cavia porcellus [17] = experiment: In vivo inhibition of leukotriene-induced bronchoconstriction in guinea pigs, was determined, by administering 10 mg/kg of compound intravenously.;This compound caused bronchoconstriction; bc = Compound caused bronchoconstriction; format: functional, organism-based; parameters: dose 10 mg/kg; outline: as §2
Cavia porcellus [18] = experiment: In vivo inhibition of leukotriene-induced bronchoconstriction in guinea pigs, was determined, by administering compound by aerosol route, after 49 min; format: functional, organism-based; outline: as §1
Cavia porcellus [19] = experiment: In vivo inhibition of leukotriene-induced bronchoconstriction in guinea pigs, was determined, by administering compound by aerosol route, after 90 min; format: functional, organism-based; outline: as §1
Cavia porcellus [20] = species on record: Cavia porcellus; experiment: Inhibitory potency against leukotriene D4 (LTD) induced bronchoconstriction in guinea pigs; format: functional, organism-based; outline: as §3
Cavia porcellus [21] = experiment: In vivo inhibition of leukotriene-induced bronchoconstriction in guinea pigs, was determined, by administering compound by aerosol route, after 73 min; format: functional, organism-based; outline: as §1
Cavia porcellus [22] = species on record: Cavia porcellus; experiment: Inhibitory potency against leukotriene C4 (LTC) induced bronchoconstriction in guinea pigs; format: functional, organism-based; outline: as §3
Cavia porcellus [23] = experiment: In vivo inhibition of leukotriene-induced bronchoconstriction in guinea pigs, was determined, by administering compound by aerosol route, after 45 min; format: functional, organism-based; outline: as §1
Cavia porcellus [24] = experiment: In vivo inhibition of leukotriene-induced bronchoconstriction in guinea pigs, was determined, by administering compound by aerosol route, after 25 min; format: functional, organism-based; outline: as §1
Cavia porcellus [25] = experiment: In vivo inhibition of leukotriene-induced bronchoconstriction in guinea pigs, was determined, by administering compound by aerosol route, after 15 min; format: functional, organism-based; outline: as §1
Cavia porcellus [26] = experiment: In vivo inhibition of leukotriene-induced bronchoconstriction in guinea pigs, was determined, by administering compound by aerosol route, after 9 min; format: functional, organism-based; outline: as §1
Cavia porcellus [27] = experiment: In vivo inhibition of leukotriene-induced bronchoconstriction in guinea pigs, was determined, by administering compound by aerosol route, after 7 min; format: functional, organism-based; outline: as §1
Cavia porcellus [28] = experiment: In vivo inhibition of leukotriene-induced bronchoconstriction in guinea pigs, was determined, by administering 10 mg/kg of compound intravenously.; format: functional; conditions: route intravenous; outline: as §2
Cavia porcellus [29] = experiment: In vivo inhibition of leukotriene-induced bronchoconstriction in guinea pigs, was determined, by administering compound by aerosol route, after 14 min; format: functional, organism-based; outline: as §1
Cavia porcellus [30] = experiment: In vivo inhibition of leukotriene-induced bronchoconstriction in guinea pigs, was determined, by administering compound by aerosol route, after 30 min; format: functional, organism-based; outline: as §1

SMILES | IC50 [2] [µM] | IC50 (Cavia porcellus [6]) [% conc] | IC50 (Cavia porcellus [7]) [% conc] | IC50 (Cavia porcellus [10]) [% conc] | inhibition in vivo at 10 mg/kg (Cavia porcellus [3]) [%] | further results
CCCc1c(OCCOCCOCCOc2c(C(C)=O)ccc(OCC(=O)O)c2CCC)ccc(C(C)=O)c1O |  | 0.04 | 0.8 | > 1 | 85 | IC50 (Cavia porcellus [4]): 0.36 % conc; IC50 (Cavia porcellus [5]): 1000 nM; IC50 (Cavia porcellus [8]): 0.19 % conc; IC50 (Cavia porcellus [9]): 0.04 % conc
CCCc1c(OCCOCCOCCOc2c(C(C)=O)ccc(OCCCC(=O)O)c2CCC)ccc(C(C)=O)c1O |  |  |  |  | 57 | IC50 (Cavia porcellus [5]): 500 nM; IC50 (Cavia porcellus [16]): 1 % conc
CCCc1c(OCCCOc2ccc3ccc(OCC(=O)O)cc3c2)ccc(C(C)=O)c1O | 0.3 |  |  |  |  | inhibition (Cavia porcellus [17]): inactive; IC50 (Cavia porcellus [18]): 0.46 % conc
CCCc1c(OCCOCCOCCOCCOc2c(C(C)=O)ccc(OCC(=O)O)c2CCC)ccc(C(C)=O)c1O |  | 0.04 | 0.8 | > 1 | 90 | IC50 (Cavia porcellus [5]): 300 nM; IC50 (Cavia porcellus [20]): 0.18 % conc; IC50 (Cavia porcellus [21]): 0.04 % conc; IC50 (Cavia porcellus [22]): 1.3 % conc
CCCc1c(OCCCOc2ccc3ccc(OCC(=O)O)cc3c2C(C)=O)ccc(C(C)=O)c1O | 0.2 | 0.02 | > 1 | > 1 | 90 | IC50 (Cavia porcellus [4]): 0.22 % conc; IC50 (Cavia porcellus [24]): 0.02 % conc; IC50 (Cavia porcellus [8]): 0.32 % conc
CCCc1c(OCCCOc2cccc(OCC(=O)O)c2)ccc(C(C)=O)c1O | 0.5 |  |  |  | 64 | IC50 (Cavia porcellus [25]): 0.07 % conc
CCCc1c(OCCCOc2ccc3ccc(OCCCC(=O)O)cc3c2C(C)=O)ccc(C(C)=O)c1O | 0.08 |  |  |  | 93 | IC50 (Cavia porcellus [26]): 0.61 % conc
CCCc1c(OCCCCCOc2ccc3ccc(OCC(=O)O)cc3c2C(C)=O)ccc(C(C)=O)c1O | 0.2 |  |  |  | 60 | IC50 (Cavia porcellus [27]): 0.14 % conc
CCCc1c(OCCCOc2ccc3ccc(OCCCC(=O)O)cc3c2)ccc(C(C)=O)c1O | 5 |  |  |  |  | inhibition in vivo at 10 mg/kg (Cavia porcellus [28]): 75%; IC50 (Cavia porcellus [16]): 1 % conc

Second part, led by results:

IC50 [2] [µM] | IC50 (Cavia porcellus [6]) [% conc] | IC50 (Cavia porcellus [7]) [% conc] | IC50 (Cavia porcellus [10]) [% conc] | SMILES | inhibition in vivo at 10 mg/kg (Cavia porcellus [3]) [%] | further results
0.1 |  |  |  | CCCc1c(OCCOCCOc2c(C(C)=O)ccc(OCCCC(=O)O)c2CCC)ccc(C(C)=O)c1O | 91 | IC50 (Cavia porcellus [1]): 0.22 % conc
0.1 | 0.02 | > 1 | 1 | CCCc1c(OCCCCCOc2c(C(C)=O)ccc(OCC(=O)O)c2CCC)ccc(C(C)=O)c1O | 73 | IC50 (Cavia porcellus [4]): 0.11 % conc; IC50 (Cavia porcellus [11]): 0.02 % conc; IC50 (Cavia porcellus [8]): 0.13 % conc
0.2 |  |  |  | CCCc1c(OCCCOc2c(C(C)=O)ccc(OCCCC(=O)O)c2CCC)ccc(C(C)=O)c1O | 97 | IC50 (Cavia porcellus [12]): 0.18 % conc
1 | 0.01 | 0.9 | > 1 | CCCc1c(OCCCCCOc2c(C(C)=O)ccc(OCCCC(=O)O)c2CCC)ccc(C(C)=O)c1O | 92 | IC50 (Cavia porcellus [13]): 0.01 % conc; IC50 (Cavia porcellus [4]): 0.16 % conc; IC50 (Cavia porcellus [8]): 0.57 % conc
 | 0.79 | > 1 | > 1 | CCCc1c(OCC(O)COc2ccc3c(=O)cc(C(=O)O)oc3c2CCC)ccc(C(C)=O)c1O (configuration not stated) [FPL-55712] | 98 | IC50 (Cavia porcellus [4]): > 3 % conc; IC50 (Cavia porcellus [14]): 0.79 % conc; IC50 (Cavia porcellus [8]): 0.5 % conc
0.2 | 0.01 | > 1 | 1 | CCCc1c(OCCCOCCCOc2c(C(C)=O)ccc(OCCCC(=O)O)c2CCC)ccc(C(C)=O)c1O | 93 | IC50 (Cavia porcellus [4]): 0.15 % conc; IC50 (Cavia porcellus [8]): 0.19 % conc; IC50 (Cavia porcellus [15]): 0.01 % conc
2 |  |  |  | CCCc1c(OCCCOc2c(C(C)=O)ccc(OCC(=O)O)c2CCC)ccc(C(C)=O)c1O | 95 | IC50 (Cavia porcellus [19]): 0.07 % conc
0.5 |  |  |  | CCCc1c(OCCCCOCCCCOc2c(C(C)=O)ccc(OCC(=O)O)c2CCC)ccc(C(C)=O)c1O | 54 | IC50 (Cavia porcellus [23]): 0.1 % conc
1 |  |  |  | CCCc1c(OCCCOc2c(C(C)=O)ccc(OCCCCCC(=O)O)c2CCC)ccc(C(C)=O)c1O | 91 | IC50 (Cavia porcellus [11]): 0.02 % conc
0.2 |  |  |  | CCCc1c(OCCOCCOc2c(C(C)=O)ccc(OCC(=O)O)c2CCC)ccc(C(C)=O)c1O | 86 | IC50 (Cavia porcellus [29]): 0.02 % conc
0.4 |  |  |  | CCCc1c(OCCCOCCCOc2c(C(C)=O)ccc(OCC(=O)O)c2CCC)ccc(C(C)=O)c1O | 91 | IC50 (Cavia porcellus [30]): 0.1 % conc
0.2 |  |  |  | CCCc1c(OCCOCCOc2c(C(C)=O)ccc(OCCCCCC(=O)O)c2CCC)ccc(C(C)=O)c1O | 91 | IC50 (Cavia porcellus [16]): 1 % conc
